Experimental data reported in ChEMBL document CHEMBL3407441, “Design, synthesis and docking studies of novel thienopyrimidine derivatives bearing chromone moiety as mTOR/PI3Kα inhibitors” (Eur J Med Chem, 2015).

How the values were obtained:
[1] = biological target: T1, Serine/threonine-protein kinase mTOR (Homo sapiens, UniProt P42345); experiment: Inhibition of mTOR kinase (unknown origin) using ULight-4E-BP1 as substrate after 1 hr by TR-FRET assay
[2] = biological target: T2, Phosphatidylinositol 4,5-bisphosphate 3-kinase catalytic subunit alpha isoform (Homo sapiens, UniProt P42336); experiment: Inhibition of PI3K-alpha kinase (unknown origin) using ULight-4E-BP1 as substrate at 10 uM after 60 mins by luminescence assay; details: in the assay text read “L-alpha-phosphatidylinositol” for “ULight-4E-BP1”
In short: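 Kinase-Glo luminescent assay with 10 nM PI3Kα protein and lipid substrate prepared in 3% octyl-glucoside. The reaction was started by adding ATP in reaction buffer and ran 60 min. It was stopped with Kinase-Glo buffer, then luminescence was read.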

[3] = Cytotoxicity against human H460 cells after 72 hrs by MTT assay; assay type: functional, cell-based; details: NCI-H460, 72 h
In short: (§1)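 MTT assay on H460 and PC-3 cells grown in MEM with 10% FBS. MTT was added at […] and incubated with the cells for 4 h at 37 °C. Formazan was dissolved in DMSO and absorbance read at 492 nm against a 630 nm reference. Each compound was tested three times per cell line; IC50 values are averages of two determinations.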

[4] = Cytotoxicity against human PC3 cells after 72 hrs by MTT assay; assay type: functional, cell-based; details: PC-3, 72 h; in short: as §1
[5] = biological target: T2, Phosphatidylinositol 4,5-bisphosphate 3-kinase catalytic subunit alpha isoform; experiment: Inhibition of PI3K-alpha kinase (unknown origin) using L-alpha-phosphatidylinositol as substrate after 60 mins by luminescence assay
[6] = biological target: T1, Serine/threonine-protein kinase mTOR; experiment: Ratio of (E)-4-((2-(4,6-dimorpholino-1,3,5-triazin-2-yl)hydrazono)methyl)-2,6-dimethoxyphenol IC50 to compound IC50 for mTOR kinase (unknown origin)
[7] = biological target: T2, Phosphatidylinositol 4,5-bisphosphate 3-kinase catalytic subunit alpha isoform; experiment: Ratio of (E)-4-((2-(4,6-dimorpholino-1,3,5-triazin-2-yl)hydrazono)methyl)-2,6-dimethoxyphenol IC50 to compound IC50 for PI3K-alpha kinase (unknown origin)
[8] = Ratio of (E)-4-((2-(4,6-dimorpholino-1,3,5-triazin-2-yl)hydrazono)methyl)-2,6-dimethoxyphenol IC50 to compound IC50 for human H460 cells; assay type: functional
PC-3 = experiment: Ratio of (E)-4-((2-(4,6-dimorpholino-1,3,5-triazin-2-yl)hydrazono)methyl)-2,6-dimethoxyphenol IC50 to compound IC50 for human PC3 cells; assay type: functional

T2 sequence (P42336 whole entry, canonical isoform): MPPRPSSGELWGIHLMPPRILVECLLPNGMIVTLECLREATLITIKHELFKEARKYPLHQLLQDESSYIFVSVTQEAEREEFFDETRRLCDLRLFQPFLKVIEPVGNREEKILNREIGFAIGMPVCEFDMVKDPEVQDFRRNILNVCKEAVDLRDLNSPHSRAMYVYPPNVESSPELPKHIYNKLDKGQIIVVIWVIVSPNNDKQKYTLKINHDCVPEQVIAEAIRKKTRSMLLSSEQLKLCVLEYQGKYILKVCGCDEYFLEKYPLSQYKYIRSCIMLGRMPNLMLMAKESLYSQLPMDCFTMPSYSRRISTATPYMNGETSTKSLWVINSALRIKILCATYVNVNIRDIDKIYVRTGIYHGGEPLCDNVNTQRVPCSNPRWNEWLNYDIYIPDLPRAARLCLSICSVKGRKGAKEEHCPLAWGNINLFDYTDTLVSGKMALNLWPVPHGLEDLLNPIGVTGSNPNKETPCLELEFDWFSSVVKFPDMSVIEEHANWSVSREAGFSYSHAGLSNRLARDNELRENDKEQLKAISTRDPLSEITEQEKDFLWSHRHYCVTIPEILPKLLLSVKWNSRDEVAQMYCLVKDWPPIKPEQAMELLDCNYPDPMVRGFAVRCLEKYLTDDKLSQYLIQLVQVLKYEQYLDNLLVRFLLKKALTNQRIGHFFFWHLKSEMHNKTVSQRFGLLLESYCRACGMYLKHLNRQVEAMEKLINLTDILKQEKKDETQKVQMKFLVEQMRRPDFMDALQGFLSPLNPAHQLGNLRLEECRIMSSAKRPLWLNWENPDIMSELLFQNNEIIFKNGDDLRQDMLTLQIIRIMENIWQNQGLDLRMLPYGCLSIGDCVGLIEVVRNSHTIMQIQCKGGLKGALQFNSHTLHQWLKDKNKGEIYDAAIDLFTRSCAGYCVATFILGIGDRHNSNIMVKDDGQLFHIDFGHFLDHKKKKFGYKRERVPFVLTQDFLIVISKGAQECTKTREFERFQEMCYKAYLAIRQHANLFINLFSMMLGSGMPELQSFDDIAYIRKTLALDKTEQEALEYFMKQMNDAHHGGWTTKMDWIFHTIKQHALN

| IC50 [1] [nM] | inhibition [2] [%] | IC50 [5] [nM] | Ratio IC50 [6] | Ratio IC50 [7] | Structure (SMILES) | IC50 [3] [nM] | IC50 [4] [nM] | Ratio IC50 [8] | Ratio IC50 (PC-3) |
| --- | --- | --- | --- | --- | --- | --- | --- | --- | --- |
| > 30000 |  |  |  |  | Fc1cccc(Cn2cc(/C=N/Nc3nc(N4CCOCC4)c4sccc4n3)c3ccccc32)c1 |  |  |  |  |
| 920 | 91.2 | 1530 |  |  | O=c1c(/C=N/Nc2nc(N3CCOCC3)c3ccsc3n2)coc2ccc([N+](=O)[O-])cc12 | 3240 | 1420 |  |  |
|  |  | > 10000 |  |  | COc1cc(/C=N/Nc2nc(N3CCOCC3)nc(N3CCOCC3)n2)cc(OC)c1O |  |  |  |  |
| 3310 | 95 | 1810 |  |  | O=C(O)c1ccc2occ(/C=N/Nc3nc(N4CCOCC4)c4sccc4n3)c(=O)c2c1 |  | 6260 |  |  |
| 4620 | 58.8 | > 10000 |  |  | O=c1c(/C=N/Nc2nc(N3CCOCC3)c3sccc3n2)coc2ccc([N+](=O)[O-])cc12 |  | 6900 |  |  |
| 16600 |  |  |  |  | N#Cc1cccc(Cn2cc(/C=N/Nc3nc(N4CCOCC4)nc(N4CCOCC4)n3)c3ccccc32)c1 |  |  |  |  |
| 160 | 90.6 | 2350 | 8.6 | > 5 | O=C(O)c1ccc2occ(/C=N/Nc3nc(N4CCOCC4)c4ccsc4n3)c(=O)c2c1 | 1200 | 850 | 7.9 | 19.1 |
